The target of assay [1] is Major prion protein (Mesocricetus auratus) (UniProt P04273). Nature of the assay: Inhibition of Syrian hamster prion protein (109-149) aggregation assessed as changes in light scattering at 1 uM by spectrofluorimetric analysis relative to control. An outline of the steps: (§1)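 Synthetic hamster PrP 109–149 peptide was solubilized in 50 mM MES pH 5.0 with 6 M urea and 10 mM SDS, where it stays unfolded. It was diluted at least 100-fold to 0.5 µM in 50 mM MES pH 5.0 containing increasing compound concentrations. Light scattering (450 nm excitation/emission) was followed over time. Maximum scattering was normalized to the no-compound control (100% aggregation) and to the peptide in 6 M urea (0%). Values are means of three independent measurements.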
Chain of Major prion protein (Mesocricetus auratus) (P04273 whole entry): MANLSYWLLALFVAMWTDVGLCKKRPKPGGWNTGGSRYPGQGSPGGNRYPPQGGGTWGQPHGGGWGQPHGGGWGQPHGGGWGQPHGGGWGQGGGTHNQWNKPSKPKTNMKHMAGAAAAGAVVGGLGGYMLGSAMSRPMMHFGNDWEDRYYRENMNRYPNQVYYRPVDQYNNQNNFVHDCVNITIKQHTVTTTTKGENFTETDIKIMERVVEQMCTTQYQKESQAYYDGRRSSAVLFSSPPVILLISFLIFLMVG

Assay [2] shares this target. Nature of the assay: Inhibition of Syrian hamster prion protein (109-149) aggregation assessed as compound concentration required to inhibit 50% aggregation by spectrofluorimetric analysis. In a few lines: as §1
The target is the same in assay [3]. Nature of the assay: Inhibition of Syrian hamster prion protein (109-149) aggregation assessed as changes in light scattering at 0.2 uM by spectrofluorimetric analysis relative to control. In a few lines: as §1
Assay [4] has the same target. Nature of the assay: Inhibition of Syrian hamster prion protein (109-149) aggregation assessed as changes in light scattering at 0.1 uM by spectrofluorimetric analysis relative to control. An outline of the steps:
as §1

The target is the same in assay [5]. Nature of the assay: Reduction of thioflavin T binding to Syrian hamster prion protein (109-149) at 10 uM after 10 mins by fluorescence assay. In a few lines:
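Peptide at 1.0 µM was incubated with compound at 10 µM in pH 5.0 buffer. After 10 min, thioflavin T was added to 20 µM final. Emission was recorded from 470–520 nm with excitation at 450 nm. The integrated spectral area was corrected for probe emission without peptide. Values are means of three experiments.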

The source made the active and inactive calls. The calls are words filed in the database; no cut-off is given here.

Turning to `CN(C)CCNc1ccnc2cc(Cl)ccc12`, the inhibition (usually the relative decrease from the control value, in per cent) in assay [1] turned out to be 82%. Further, in assay [2], the C50 was > 1 µM.

For the compound `NCCNc1ccnc2cc(Cl)ccc12`, the inhibition in assay [1] was determined as 7.9%; in assay [3] it was 50%; in assay [4], 50%. The C50 in assay [2] turned out to be 0.1 µM. The result in assay [5] was Active.

Turning to `Clc1ccc2c(NC3CCCC3)ccnc2c1`, in assay [2], the C50 is > 1 µM. Moreover, in assay [5], the outcome was Active.

Consider `OCCNc1ccnc2cc(Cl)ccc12`, for which, in assay [1], the inhibition worked out at 97%. Moreover, the C50 in assay [2] is > 1 µM. Also, the result in assay [5] was Active.

`Nc1ccnc2cc(Cl)ccc12`: the inhibition in assay [1] came out at 8.4%; in assay [3] it was 50%; in assay [4], 50%. Besides, the C50 in assay [2] was 0.2 µM. Moreover, the result in assay [5] was Active.

Regarding `CCN(CC)CCNc1ccnc2cc(SC(F)(F)F)ccc12`, the inhibition in assay [1] was found to be 54%. Besides, the C50 in assay [2] is > 1 µM.

Consider `CNc1ccnc2cc(Cl)ccc12`, for which the inhibition in assay [1] turned out to be 38.6%. The C50 in assay [2] is > 0.9 µM. Also, in assay [5], the outcome was Active.

The values are drawn from ChEMBL document CHEMBL1287645, “Synthesis and anti-prion activity evaluation of aminoquinoline analogues” (Eur J Med Chem, 2010).
